Source: ChEMBL document CHEMBL1154474, “Pharmacophore based discovery of potential antimalarial agent targeting haem detoxification pathway” (Eur J Med Chem, 2008)
“And” between values parts separate entries of the source, which are not always exact repeats. Identical values can stand only once. Counter-ions that a name gives are not always drawn.

Test system: Plasmodium falciparum
Assay: Antimalarial activity against chloroquine-resistant Plasmodium falciparum K1
Type: functional, organism-based
Conditions: not given

Structure (SMILES)	IC50 [nM]
CCN(CC)CCCC(C)Nc1cc(CCCCCCCCCCCCc2cc(NC(C)CCCN(CC)CC)c3ccccc3n2)nc2ccccc12 (centres undefined)	16
CN(C)CCCN(CCCN(C)C)CCCN1c2ccccc2Sc2ccc(Cl)cc21	420
C[n+]1c2ccccc2cc2[n-]c3ccccc3c21 [CRYPTOLEPINE HYDROCHLORIDE]	100000
C[n+]1c2ccccc2c(C(=O)O)c2[nH]c3ccc(Br)cc3c21	260
C[n+]1c2ccccc2cc2[nH]c3cc([N+](=O)[O-])cc([N+](=O)[O-])c3c21	650
CN(C)CCCN(C)CCCN1c2ccccc2Sc2ccccc21	1000
CN(C)CCCC(=O)Nc1ccc2c(c1)Sc1ccc(Cl)cc1N2C	7000
C[n+]1c2ccc(Br)cc2cc2[nH]c3ccc([N+](=O)[O-])cc3c21	100000
C[n+]1c2ccccc2cc2[nH]c3c([N+](=O)[O-])cccc3c21	6300
C[n+]1c2ccc(Cl)c(Cl)c2cc2[nH]c3ccccc3c21	440
C[n+]1c2ccc(Cl)cc2cc2[nH]c3cc(Cl)ccc3c21	45
CN(CCCNc1nc2ccc(Cl)cc2n2cccc12)CCCNc1nc2ccc(Cl)cc2n2cccc12	280
CCN(CC)CCCC(C)Nc1cc(CCCCCCCCCCc2cc(NC(C)CCCN(CC)CC)c3ccccc3n2)nc2ccccc12 (centres undefined)	17
CN(C)CCCN1c2ccc(NCc3cnc[nH]3)cc2Sc2ccc(Cl)cc21	1800
CN(C)CCCC(=O)Nc1ccc2c(c1)Sc1ccc(Cl)cc1N2CCCN(C)C	2000

Test system: Plasmodium falciparum
Assay: Antimalarial activity against chloroquine-resistant Plasmodium falciparum K1 after 48 hrs by [G-3H]hypoxanthine uptake
Type: functional, organism-based
Conditions: K1, 48 h

Structure (SMILES)	IC50 [nM]
CCN(CC)Cc1cc(Nc2ccnc3cc(Cl)ccc23)cc(-c2ccc(Cl)cc2)c1 [DEHYDROXY TEBAQUINE]	69.3
CCN(CC)Cc1cc(Nc2ccnc3cc(Cl)ccc23)cc(-c2ccc(Cl)cc2)c1F	69
CCN(CC)CCCC(C)NC1=CC=NCC1 (centres undefined)	15100
C=C[C@@H]1CN2CC[C@@H]1C[C@@H]2[C@@H](O)c1ccnc2ccccc12	90.6
Oc1ccc(Cc2ccnc3cc(Cl)ccc23)cc1CN1CCCC1	11.5
CC(CCCN1CCCC1)Nc1ccnc2cc(Cl)ccc12 (centres undefined) [Chloroquine-pyrolidinyl]	89.6
CCN(CC)Cc1cc(Nc2ccncc2)ccc1O	1300
CC(C)(C)NCc1cc(Cc2ccnc3cc(Cl)ccc23)ccc1O	9.1
CC(CCCN)Nc1ccnc2cc(Cl)ccc12 (centres undefined) [BIDESETHYL CHLOROQUINE]	1340
C=CC1CN2CCC1C[C@H]2[C@H](O)c1ccnc2ccc(OC)cc12 (single isomer, unassigned) [QUININE]	81
NCc1cc(Cc2ccnc3cc(Cl)ccc23)ccc1O	166
CCN(CC)Cc1cc(Cc2ccnc3cc(Cl)ccc23)ccc1O	18
C=CC1CN2CCC1C[C@@H]2[C@@H](O)c1ccnc2ccc(OC)cc12 (single isomer, unassigned) [QUINIDINE]	51
CCCCN(CCCC)CCC(C)c1cc2c(Cl)cc(Cl)cc2c2cc(C(F)(F)F)ccc12 (centres undefined)	2.8
C=C[C@@H]1CN2CC[C@@H]1C[C@H]2[C@H](O)c1ccnc2ccccc12	56.2
Oc1c(CN2CCCC2)cc(Nc2c3ccccc3nc3cc(Cl)ccc23)cc1CN1CCCC1	9.1
Oc1ccc(Nc2ccnc3cc(Cl)ccc23)cc1	2300
CC(c1cc(C(F)(F)F)nc2c(C(F)(F)F)cccc12)C1CCCCN1 (centres undefined)	9.4
CCN(CC)CCCC(C)Nc1c2ccc(Cl)cc2nc2ccc(OC)cc12 (centres undefined) [QUINACRINE]	43
CC(C)(C)NCc1cc(Nc2ccnc3cc(Cl)ccc23)cc(-c2ccc(Cl)cc2)c1O [TEBUQUINE]	13
CCNCc1cc(Cc2ccnc3cc(Cl)ccc23)ccc1O	38.8

Test system: Plasmodium falciparum
Assay: Antimalarial activity against chloroquine and pyrimethamine-resistant Plasmodium falciparum K1 after 24 hrs by [3H]hypoxanthine uptake
Type: functional, organism-based
Conditions: not given

Structure (SMILES)	IC50
CN(C)c1ccc(Nc2c3ccccc3nc3cc(N)ccc23)cc1	800 nM and 350 nM

Same assay, conditions: Plasmodium falciparum, K1

Structure (SMILES)	IC50 [nM]
CN(C)c1ccc(Nc2c3ccccc3nc3cc(Cl)ccc23)cc1	1100
NS(=O)(=O)c1ccc(Nc2c3ccc(Cl)cc3nc3cc(Cl)ccc23)cc1	620
CS(=O)(=O)Nc1ccc(Nc2c3ccccc3nc3cc(Cl)ccc23)cc1	1000
CS(=O)(=O)Nc1ccc(Nc2c3ccc(Cl)cc3nc3cc(Cl)ccc23)cc1	350
CNc1ccc(Nc2c3ccccc3nc3cc(Cl)ccc23)cc1	1200

Test system: Plasmodium falciparum
Assay: Antimalarial activity against chloroquine-resistant Plasmodium falciparum K1 after 72 hrs
Type: functional, organism-based
Conditions: K1, 72 h

Structure (SMILES)	IC50 [nM]
CN(C)CCC/N=C1\CC(c2ccc(Cl)cc2Cl)CC2Nc3ccc(Cl)cc3C(=O)C12 (centres undefined)	9.5
O=C1CC(c2ccc(C(F)(F)F)cc2)CC2C1C(=O)c1cc(Cl)ccc1N2O (centres undefined)	400
O=C1CC(c2ccc(Cl)cc2Cl)CC2Sc3ccc(Cl)cc3C(=O)C12 (centres undefined)	16

Test system: Plasmodium falciparum
Assay: Antimalarial activity against chloroquine-resistant Plasmodium falciparum K1 by [3H]hypoxanthine uptake
Type: functional, organism-based
Conditions: not given

Structure (SMILES)	IC50 [nM]
N=C(N)c1ccc(OCCCOc2ccc(C(=N)N)cc2)cc1 [PROPAMIDINE]	5.6
N=C(N)c1ccc(/C=C/c2ccc(C(=N)N)cc2)cc1 [STILBAMIDINE]	27
N=C(N)c1ccc(/N=N/Nc2ccc(C(=N)N)cc2)cc1 [DIMINAZENE]	190

Test system: not listed separately
Assay: Ionisation constant for the compound
Type: physicochemical
Conditions: not given
Outline: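 Spectrophotometric pKa determination on a UV spectrometer, with measurements in buffers from pH 5.8 to 11.2 and in 0.1 M NaOH and 0.1 M HCl. The pH 5.8–8.0 buffers were made from 0.1 M KH2PO4/K2HPO4, and the pH 8.4–11.2 buffers from 0.1 M glycine with 0.1 M NaOH. Two constants (pKa1, pKa2) were reported.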

pKa	Structure (SMILES)
6.87	CCOc1ccc(/C=C/C(=N\NC(=O)c2cccnc2)c2ccc(O)cc2)cc1OC
